Reference: article PMC6612960 (Drug Design, Development and Therapy, 2019)

Key:
K562/MDR cells [1] = assay: Confocal laser scanning microscopy, K562/MDR; format: cell-based, human; conditions: incubation 30 minutes
Procedure, shortened: (§1)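 Cells exposed to FITC-labelled peptide for 30 min in the dark, harvested, rinsed three times in PBS and imaged at once by CLSM (488 nm argon excitation for FITC). For mitochondrial co-localisation, cells were then given 30 nM rhodamine 123 for 30 min in the dark, washed and imaged with 488 nm (FITC) and 525 nm (rhodamine 123) laser lines.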

Jurkat cells [2] = assay: Confocal laser scanning microscopy, Jurkat; format: cell-based, human; conditions: incubation 30 minutes
Procedure, shortened: as §1

erythrocytes = assay: Peptide binding assay; format: cell-based; conditions: mouse erythrocytes, 30 minutes, 37°C, flow cytometry
Procedure, shortened: (§2)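 Cells (human lines or mouse erythrocytes) resuspended in PBS at 1×10^6/ml and exposed to FITC-labelled peptide at 37°C for 30 min in the dark. Washed in PBS and read by flow cytometry as mean fluorescence of 10,000 cells. Mean±SEM of three independent experiments.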

HEK293 cells = assay: Peptide binding assay; format: cell-based, human; conditions: HEK293, 30 minutes, 37°C, flow cytometry
Procedure, shortened: as §2

K562/MDR cells [3] = assay: MTT assay, K562/MDR cells; format: cell-based, human; conditions: K562/MDR vs K562
K562/MDR cells [4] = assay: LDH release, K562/MDR; format: cell-based, human; conditions: CM4 treatment (3, 9, 30 μM)
Procedure, shortened: (§3)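 Cells (1×10^5/mL) in RPMI 1640 held 4 h at 37°C, then exposed to peptide at 3, 9 or 30 μM for varying times. PBS and 2% Triton X-100 controls. Cell-free supernatant mixed with tetrazolium salt reagent; formazan read at 490 nm. Leakage % = [(A−C)/(P−C)]×100 (C = PBS, P = Triton). Mean±SEM of four independent experiments.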

Jurkat cells [5] = assay: LDH release, Jurkat; format: cell-based, human; conditions: CM4 treatment (3, 9, 30 μM)
Procedure, shortened: as §3

[6] = system: leukemia cells (K562, THP-1, and U937 cells); conditions: read-out: IC50, anticancer activity in leukemia cells; cited from earlier work
non-cancer cells = conditions: even at 120 μM; cited from earlier work
[7] = system: Peripheral blood mononuclear cells (PBMCs); assay: Trypan Blue dye exclusion, PBMCs; format: cell-based; conditions: 2 μM, 24 hours, mouse PBMCs
Procedure, shortened: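 PBMCs from mouse blood isolated by Ficoll density gradient and seeded at 5×10^5 cells/well in 12-well plates in RPMI 1640 with 10% FBS. Treated with test compound (2, 4, 10 μM), PBS or melittin at 37°C for 24 h. Stained with 0.4% Trypan Blue for 5 min, washed three times in PBS and viewed by fluorescence microscopy.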

FITC-myristoyl-CM4: fluorescein isothiocyanate labeled myristoyl-CM4 (GRWKIFKKIEKVGQNIRDGIVKAGPAVAVVGQAATI; not fully specified; FITC, myristoyl, C-terminal amide)
FITC signal on the cells (CLSM) (K562/MDR cells [1]): stronger than the FITC-CM4 signal | FITC signal on the cells (CLSM) (Jurkat cells [2]): stronger than the FITC-CM4 signal | fluorescence intensity on cells (erythrocytes): very weak | fluorescence intensity on cells (HEK293 cells): very weak

COc1cccc2c1C(=O)c1c(O)c3c(c(O)c1C2=O)C[C@@](O)(C(=O)CO)C[C@@H]3O[C@H]1C[C@H](N)[C@H](O)[C@H](C)O1 [doxorubicin]
resistance of K562/MDR compared with K562 cells (K562/MDR cells [3]): a certain resistence

GRWKIFKKIEKVGQNIRDGIVKAGPAVAVVGQAATI-NH2 [CM4]
LDH release (K562/MDR cells [4]): Virtually no LDH was released | LDH release (Jurkat cells [5]): Virtually no LDH was released | IC50 [6]: 20 to 40 µM | cytotoxicity towards non-cancer cells (non-cancer cells): no cytotoxicity

CC[C@H](C)[C@H](NC(=O)CN)C(=O)NCC(=O)N[C@@H](C)C(=O)N[C@H](C(=O)N[C@@H](CC(C)C)C(=O)N[C@@H](CCCCN)C(=O)N[C@H](C(=O)N[C@@H](CC(C)C)C(=O)N[C@H](C(=O)N[C@H](C(=O)NCC(=O)N[C@@H](CC(C)C)C(=O)N1CCC[C@H]1C(=O)N[C@@H](C)C(=O)N[C@@H](CC(C)C)C(=O)N[C@H](C(=O)N[C@@H](CO)C(=O)N[C@@H](Cc1c[nH]c2ccccc12)C(=O)N[C@H](C(=O)N[C@@H](CCCCN)C(=O)N[C@@H](CCCNC(=N)N)C(=O)N[C@@H](CCCCN)C(=O)N[C@@H](CCCNC(=N)N)C(=O)N[C@@H](CCC(N)=O)C(=O)N[C@@H](CCC(N)=O)C(N)=O)[C@@H](C)CC)[C@@H](C)CC)[C@@H](C)O)[C@@H](C)O)C(C)C)C(C)C [melittin]
cytotoxicity of PBMCs [7]: 100%
